These compounds were tested on aryl hydrocarbon receptor (Cavia porcellus) (assay: AHR ligand binders displacing [3H]TCDD, late-stage follow-up, counter-screen for AHR activator project, cell lysate, guinea pig liver cytosol, radiometric, set 2 (AID 624400)). Settings: [3H]TCDD binding, hydroxyapatite, at 10 µM, active compounds read high.
Procedure, shortened: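 Also added: 2 nM [3H]TCDD; material: guinea pig hepatic cytosol with AHR; controls: TCDF (200 nM) for nonspecific binding; doses: single nominal dose of 10 µM, 2% DMSO; incubation: 1 h binding incubation at room temperature; repeats: triplicate measurements per compound; technique: scintillation counting of hydroxyapatite-bound [3H]TCDD after Tween 80 buffer washes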

inhibition [%] | Structure (SMILES)
61.7 | Cc1ccc(-c2cc(-c3ccc(Cl)cc3)n[nH]2)c(O)c1
34.8 | Cc1ccc(-c2cc(-c3cccc(F)c3)n[nH]2)c(O)c1
19.8 | Cc1ccc(-c2cc(-c3ccc(F)cc3)n[nH]2)c(O)c1
